This is an account of results in ChEMBL document CHEMBL4196105, “Discovery of β-Arrestin Biased Ligands of 5-HT7R” (J Med Chem, 2018).

SMILES strings stand for the structures.

The target of one data set is CYP2D6 (Homo sapiens, UniProt P10635). Nature of the data set: Inhibition of CYP2D6 in human liver microsomes assessed as remaining activity at 10 uM using dextromethorphan as substrate preincubated for 5 mins followed by addition of NADPH generating system measured after 15 mins by LC-MS analysis. In kind it is ADME. The following applies: probe dextromethorphan, read-out: Activity. The method, boiled down:
(§1)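 Human liver microsomes 0.25 mg/ml in 0.1 M phosphate, pH 7.4, with a probe cocktail: phenacetin 50 μM, diclofenac 10 μM, S-mephenytoin 100 μM, dextromethorphan 5 μM, midazolam 2.5 μM. Test compound at 10 μM versus 0 μM control. 5 min at 37 °C, then NADPH-generating system for 15 min. Acetonitrile quench; metabolites measured by LC/MS as % remaining activity.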
For orientation: Microsomes from liver hold many membrane-bound enzymes, among them those of drug oxidation.

Another data set concerns the target T1, CYP1A2 (Homo sapiens, UniProt P05177).
T1 sequence (P05177 whole entry): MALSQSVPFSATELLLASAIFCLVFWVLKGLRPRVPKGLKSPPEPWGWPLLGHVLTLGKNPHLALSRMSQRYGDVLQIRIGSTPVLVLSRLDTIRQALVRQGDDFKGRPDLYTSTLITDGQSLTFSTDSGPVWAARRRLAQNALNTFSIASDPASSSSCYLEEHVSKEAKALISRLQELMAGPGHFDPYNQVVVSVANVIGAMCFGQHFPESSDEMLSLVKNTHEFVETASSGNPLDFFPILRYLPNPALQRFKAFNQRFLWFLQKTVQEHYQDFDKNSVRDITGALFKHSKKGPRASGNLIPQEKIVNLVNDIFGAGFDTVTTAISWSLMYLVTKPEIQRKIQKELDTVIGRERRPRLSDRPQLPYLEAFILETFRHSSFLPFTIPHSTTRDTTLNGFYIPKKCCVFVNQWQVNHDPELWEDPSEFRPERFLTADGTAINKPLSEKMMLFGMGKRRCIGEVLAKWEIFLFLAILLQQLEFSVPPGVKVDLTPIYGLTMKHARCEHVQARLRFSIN
Nature of the data set: Inhibition of CYP1A2 in human liver microsomes assessed as remaining activity at 10 uM using phenacetin as substrate preincubated for 5 mins followed by addition of NADPH generating system measured after 15 mins by LC-MS analysis. In kind it is ADME. The following applies: probe phenacetin, read-out: Activity. The method, boiled down:
as §1

For a further data set, the target named is CYP2C9 (Homo sapiens, UniProt P11712). Nature of the data set: Inhibition of CYP2C9 in human liver microsomes assessed as remaining activity at 10 uM using diclofenac as substrate preincubated for 5 mins followed by addition of NADPH generating system measured after 15 mins by LC-MS analysis. In kind it is ADME. The settings on record: probe diclofenac, read-out: Activity. The method, boiled down:
as §1

A short description of data set [1]: Stability in human liver microsomes assessed as drug recovery at 1 uM preincubated for 5 mins followed by addition of NADPH generation system and measured after 30 mins by LC-MS analysis. The settings on record: read-out: Drug recovery. In kind it is ADME, microsome. The method, boiled down: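 Human liver microsomes 0.5 mg/ml in 0.1 M phosphate, pH 7.4, with 1 μM compound. Preincubated 5 min at 37 °C, then NADPH-generating system added for 30 min at 37 °C. Acetonitrile with internal standard added to stop the reaction, centrifuged, and supernatant analysed by LC/MS as % remaining.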

The nature of data set [2]: AUClast in ICR mouse at 5 mg/kg, iv by LC-MS/MS analysis. In kind it is ADME, organism-based. Set-up: dose 5 mg/kg, time 0 - last, route intravenous. The following applies: in vivo. The method, boiled down: (§2)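 Male ICR mice, 7~8 weeks, 30 ± 5 g; single dose 5 mg/kg IV (n = 5) or 50 mg/kg oral (n = 4). Plasma protein-precipitated with acetonitrile containing internal standard, then LC-MS/MS. Non-compartmental analysis; AUClast by trapezoidal rule. Mean ± SD.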

Data set [3] is described as follows: Cmax in ICR mouse at 5 mg/kg, iv by LC-MS/MS analysis. In kind it is ADME, organism-based. Set-up: dose 5 mg/kg, route intravenous. The settings on record: in vivo. The method, boiled down:
as §2

A short description of data set [4]: Clearance in ICR mouse at 5 mg/kg, iv by LC-MS/MS analysis. In kind it is ADME, organism-based. The following applies: in vivo. The method, boiled down: as §2
Data set [5] is described as follows: MRT in ICR mouse at 5 mg/kg, iv by LC-MS/MS analysis. The settings on record: in vivo. In kind it is ADME, organism-based. The method, boiled down: as §2
A short description of data set [6]: Apparent volume of distribution at steady state in ICR mouse at 5 mg/kg, iv by LC-MS/MS analysis. In kind it is ADME, organism-based. The settings on record: in vivo, read-out: Vdss. The method, boiled down: as §2
Data set [7] in a line: Terminal half-life in ICR mouse at 50 mg/kg, po by LC-MS/MS analysis. The settings on record: in vivo, read-out: beta t1/2 (converted). In kind it is ADME, organism-based. The method, boiled down: as §2
The nature of data set [8]: Cmax in ICR mouse at 50 mg/kg, po by LC-MS/MS analysis. In kind it is ADME, organism-based. The arrangement: dose 50 mg/kg, route oral. The following applies: in vivo. The method, boiled down: as §2
Data set [9] is described as follows: Tmax in ICR mouse at 50 mg/kg, po by LC-MS/MS analysis. In kind it is ADME, organism-based. The settings on record: in vivo. The method, boiled down:
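Male ICR mice, 7~8 weeks, 30 ± 5 g, given a single oral dose of 50 mg/kg (n = 4). Carotid-artery blood was sampled at 0, 0.25, 0.5, 1, 2, 4, 6 and 8 h. Plasma was protein-precipitated with acetonitrile containing internal standard and quantified by LC-MS/MS on a C18 gradient. Parameters came from non-compartmental analysis and are reported as mean ± SD.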

Data set [10] can be described thus: Oral bioavailability in ICR mouse at 50 mg/kg by LC-MS/MS analysis. In kind it is ADME, organism-based. The settings on record: in vivo. The method, boiled down:
as §2

Data set [11] deals with Mus musculus. Nature of the data set: Sleep promoting activity in C57B1/6J mouse assessed as increase in total non-rapid eye movement sleep time at 30 mg/kg, ip measured over 8 hrs by electroencephalogram method. In kind it is functional. The method, boiled down: (§3)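 Adult male C57Bl/6J mice, 10 weeks old, with parietal EEG screw electrodes implanted under ketamine. EEG and EMG recorded for 8 h from 9 AM, starting one day before dosing as baseline. On test day, 30 mg/kg i.p. at the start of the light phase, with EEG/EMG recorded for 8 h and scored in 2-h bins. n = 6-9 per group; mean ± SEM versus vehicle.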

For data set [12], the system named is Mus musculus. Nature of the data set: Sleep promoting activity in C57B1/6J mouse assessed as decrease in total rapid eye movement sleep time at 30 mg/kg, ip measured over 8 hrs by electroencephalogram method. In kind it is functional. The arrangement: scale not given: the % may be the effect or the level left. The method, boiled down:
as §3

The species named for data set [13] is Homo sapiens. In words: Selectivity index, ratio of Ki for human 5-HT3 receptor to Ki for human 5-HT7 receptor. The method, boiled down: (§4)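 Selectivity index taken as Ki at the other 5-HT receptor subtype divided by Ki at 5-HT7R, each from [3H]LSD membrane binding run by the NIMH PDSP. Ki values are means of at least three experiments in triplicate.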
The species entered for data set [14] is Homo sapiens. Nature of the data set: Selectivity index, ratio of Ki for human 5-HT5A receptor to Ki for human 5-HT7 receptor. The method, boiled down: as §4

Sequence of CYP2C9 (P11712 whole entry): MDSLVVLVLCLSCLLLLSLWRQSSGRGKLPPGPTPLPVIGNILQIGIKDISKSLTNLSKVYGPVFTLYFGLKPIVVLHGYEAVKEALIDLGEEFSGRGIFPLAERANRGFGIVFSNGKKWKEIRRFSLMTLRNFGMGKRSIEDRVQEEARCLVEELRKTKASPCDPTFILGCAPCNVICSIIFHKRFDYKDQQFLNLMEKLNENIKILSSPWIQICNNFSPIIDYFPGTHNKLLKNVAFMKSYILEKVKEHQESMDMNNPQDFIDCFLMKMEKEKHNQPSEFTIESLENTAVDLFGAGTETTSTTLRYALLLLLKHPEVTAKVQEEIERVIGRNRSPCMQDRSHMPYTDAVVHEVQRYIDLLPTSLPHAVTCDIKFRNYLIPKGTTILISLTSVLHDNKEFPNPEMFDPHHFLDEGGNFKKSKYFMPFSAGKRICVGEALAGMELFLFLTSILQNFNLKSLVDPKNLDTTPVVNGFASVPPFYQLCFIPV
Sequence of CYP2D6 (P10635 whole entry): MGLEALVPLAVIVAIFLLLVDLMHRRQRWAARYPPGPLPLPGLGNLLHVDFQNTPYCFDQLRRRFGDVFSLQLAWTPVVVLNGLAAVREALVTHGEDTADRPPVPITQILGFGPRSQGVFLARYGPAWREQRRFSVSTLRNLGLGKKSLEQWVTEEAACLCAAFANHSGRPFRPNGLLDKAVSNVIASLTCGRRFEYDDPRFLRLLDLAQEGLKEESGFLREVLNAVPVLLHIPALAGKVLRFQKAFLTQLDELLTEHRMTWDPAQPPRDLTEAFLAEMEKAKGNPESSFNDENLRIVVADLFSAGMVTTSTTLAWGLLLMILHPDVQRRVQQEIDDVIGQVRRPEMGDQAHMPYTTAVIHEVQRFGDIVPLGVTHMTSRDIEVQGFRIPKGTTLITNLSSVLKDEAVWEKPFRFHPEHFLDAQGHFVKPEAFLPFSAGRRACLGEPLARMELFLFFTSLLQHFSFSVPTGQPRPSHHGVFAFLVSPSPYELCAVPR

As to `Clc1ccc(-c2n[nH]c3c2CCNCC3)cc1`, the activity at 0.25 h, 10 µM is 75.7% on CYP2D6, 86% on CYP1A2 and over 100% on CYP2C9. For the same molecule, the remaining at 0.5 h, 1 µM in [1] is 82.4%. This molecule displayed an AUC(0-t) in data set [2] of 4900 ng·h/mL. Moreover, the Cmax in data set [3] was 2200 ng/mL; in data set [8], 11800 ng/mL. In addition, in data set [4], the clearance was 16 mL/min/kg. Besides, in data set [5], the MRT amounted to 2.5 h. The Vd in data set [6] is 2.47 L/kg. Moreover, in [7], the half-life was 2.77 h. The Tmax in data set [9] stood at 1.37 h. For the same molecule, the bioavailability in data set [10] came to 90.8%. Moreover, the figures for the Activity with Mus musculus [11] and in the data set with Mus musculus [12] were 21.4% and 36.7%, respectively.

For the molecule `Cc1ccc(-c2noc3c2CCNCC3)cc1`, the Ratio Ki was 26.3 in the data set filed under Homo sapiens [13] and 70.9 in the data set filed under Homo sapiens [14].

Broadly, the AUC(0-t) is the area under the concentration-time curve up to a stated or last time point. By Cmax is commonly meant the peak of the concentration-time curve. As a reminder, the clearance is the rate of elimination divided by the concentration. The term MRT denotes the average time that molecules of a dose stay in the body. The Tmax is the time from dosing to the highest level. In general, bioavailability refers to the share of a dose that reaches the circulation, judged against a reference dose that is usually intravenous.
